HCT116 PTEN-null = growth suppression of PTEN-null HCT116, primary screen, cell-based, CellTiter-Glo. HCT116 PTEN-null viability, 60 h; active compounds read low. viability, % at 10 µM. hit rate 1.2% among 140,000. AID 827, 2007;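 active = viability at or below a set limit, 4 SD under the median of all tested compounds, cut at about 3.7% in these data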;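 note: PTEN knockout HCT116 line with beta catenin targeted HCT116 as companion control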
bCat KO growth = primary screen for growth suppressors in beta-catenin knockout HCT116 cells (colon tumor, human); HCT116 beta-catenin knockout viability, CellTiter-Glo, 60 h; active compounds read low; viability, % at 10 µM; hit rate 1.5% among 140,000; AID 818, 2007;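 active = viability at or under a set limit, the compound median less 4 SD, cut at about 6% in these data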;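 note: 0% = Hyamine 1622 control at 20 µM and 100% = untreated cell control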
H69AR growth 86K = proliferation blockers of H69AR lung cancer cells, primary screen, cell-based, human, 86K library; viability, % at 10 µM; H69AR lung tumor viability, ATP luminescence, 72 h; active compounds read low; hit rate 6% among 85,000;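 active = viability at or below 40%; inactive = viability above 40%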;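 note: multidrug resistant small cell line overexpressing MRP-1 efflux transporter; 100% = mean luminescence of untreated control wells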
HUVEC inhibit = inhibitors of HUVEC proliferation, primary screen, cell-based, 384-well; CellTiter-Glo luminescence, 72 h; active compounds read low; viability, % at 10 µM (by protocol); hit rate 1.1% among 86,000;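 active = viability at or below 30%; inactive = viability above 30%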;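 note: 100% = median luminescence of DMSO-only cell control wells on each plate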
Lung fibro prol = antiproliferative effect on LL 47 fibroblasts – human, LL 47 cells, CellTiter-Glo luminescence, primary screen; hit rate 1.1% among 85,000; LL 47 human lung fibroblast viability, ATP luminescence; active compounds read low; viability, % at 10 µM;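 active = viability at or below 50% in the single dose screen; inactive = viability above 50%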;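 note: compound exposure lasted 72 h before the ATP readout; 100% = median luminescence of untreated cell-only wells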
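Assay system: human lung fibroblast line LL 47, low passage. Input: 1,150 fibroblasts seeded per well. Times: overnight cell rest, 72 h compound treatment at 37 °C. Evaluation: % viability of median cell-only signal. Technique: luminescent ATP detection, CellTiter-Glo. Control set: cell-only wells, no compound.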
The depositor's hits bear a star; . = not tested or not shown. Only a selection was taken, and hits are over-represented in it overall.

SMILES	HCT116 PTEN-null	bCat KO growth	H69AR growth 86K	HUVEC inhibit	Lung fibro prol
COc1ccc(NS(=O)(=O)c2cc(OC)ccc2NC(=O)c2cc(C)oc2C)cc1	27	22	21*	56	67
CSCCOC(=O)C1=C(C)Nc2ccc(C)cc2S1	99	94	28*	81	90
O=C(Nc1ccc(N2CCCCC2)cc1)c1cncc(Br)c1	90	105	58	87	104
O=c1oc(-c2ccccc2NS(=O)(=O)c2ccc3ccccc3c2)nc2ccccc12	90	89	.	.	.
Cc1nn(-c2ccccc2)c2sc(C(=O)N(CC(=O)NC3CCCC3)Cc3ccco3)cc12	37	68	26*	54	53
CCOCC(=O)Nc1ccc(S(=O)(=O)NCCc2ccccc2)cc1	84	81	15*	110	104
CCOC(=O)c1c(C2COc3ccccc3O2)csc1NC(=O)c1ccccc1 (centres undefined)	0.5*	0.8*	75	109	98
CSc1nnc(CSc2cc(C)nc(N(C)C)n2)o1	109	90	.	.	.
COc1ccc2c(c1)c(C(=O)CNc1nc(C)cs1)c(C)n2C	71	81	68	87	90
O=c1cc(CN2CCN(C/C=C/c3ccccc3)CC2)c2cc(O)c(-c3ccccc3)cc2o1	57	59	.	.	.
COC(=O)c1ccccc1NC(=O)c1ccc(COc2ccccc2)o1	78	80	75	86	96
Cc1cccc2sc(NNC(=O)c3ccc(S(=O)(=O)N4CCc5ccccc5C4)cc3)nc12	5	3.7*	.	.	.
CCOc1ccc(NC(=S)N2CCc3cc(OC)c(OC)cc3C2COc2ccc3c(C)cc(=O)oc3c2)cc1 (centres undefined)	96	87	.	.	.
CCc1ccc(NC(=O)CSc2nnc(SCC(=O)Nc3ccc(CC)cc3)n2N)cc1	89	81	.	.	.
Cc1ccccc1-c1nc(CN2CCC(C(=O)NCCCN3CC(C)CC(C)C3)CC2)c(C)o1 (centres undefined)	36	32	64	14*	77
Cc1ccccc1Oc1cc(-n2ncc(Cl)c(Cl)c2=O)ncn1	1.9*	1.6*	.	.	.
c1ccc2cc(CSCc3nc4ccccc4[nH]3)ccc2c1	74	67	.	.	.
c1ccc(Nc2cccc(Nc3ccccc3)c2)cc1	77	81	.	.	.
CC(C)c1nnc(NC(=O)Cc2ccc(Br)cc2)s1	96	96	.	.	.
CC[n+]1cc(-c2ccccc2)nc(N2CCOCC2)n1	78	75	91	27*	99
COc1ccccc1N=c1oc2cc(O)ccc2cc1C(N)=O	65	64	.	.	.
O=C(CSc1ncc(-c2ccc(F)cc2)[nH]1)N1CCCCC1	94	91	29*	102	.
Cc1cc(NC(=O)c2cccc(S(=O)(=O)N(C)C)c2)n(-c2ccccn2)n1	101	93	26*	79	96
O=C(CN1CCN(S(=O)(=O)c2cc(Cl)ccc2Cl)CC1)Nc1ccc2c(c1)OCCO2	76	70	35*	92	99
CCOC(=O)C1CCN(CC(O)COc2ccc(C(C)(C)CC)cc2)CC1 (centres undefined)	60	59	26*	87	97
SMILES	HCT116 PTEN-null	bCat KO growth	H69AR growth 86K	HUVEC inhibit	Lung fibro prol
CCOc1ccc2nc(NCCCO)[nH]c2c1	94	85	89	90	94
CCOC(=O)/C(=N\Nc1ccc(OC)cc1)c1csc(Nc2ccccc2)n1	63	73	24*	84	108
CCC(=O)Oc1ccc(C/C(=N\O)c2ccc(O)cc2O)o1	79	82	16*	80	93
CC(C)CN=C(NS(=O)(=O)c1ccccc1)C(Cl)(Cl)Cl	4	4.7*	.	.	.
O=C(Cn1c2ccccc2c(=O)c2ccccc21)N/N=C/c1cc([N+](=O)[O-])ccc1N1CCCCCC1	10	11	.	.	.
CCOC(=O)c1c(NC(=O)CSc2nnnn2-c2ccc3c(c2)OCO3)sc(C)c1C	89	92	60	84	92
CCC(C(=O)OCC(=O)Nc1c(Cl)cccc1Cl)c1ccccc1 (centres undefined)	99	94	.	.	.
C/C(=N/NC(=O)CN1CCN(S(=O)(=O)c2ccc(Br)cc2)CC1)c1cccnc1	102	98	.	.	.
CCCc1cc(Nc2ccccc2OCC)n2ncnc2n1	80	82	90	93	96
O=S(=O)(CCSc1nc2ccccc2o1)c1nc2ccccc2s1	3.5*	5.1*	95	12*	6.2*
CC(=O)c1cc2c(cc1NS(=O)(=O)c1ccc3c(c1)OCCO3)OCO2	88	82	65	97	89
COC(=O)C1CCN(C(=O)COc2cc3sc(C)nc3c3sccc23)CC1	89	81	35*	89	99
CCOCCOC(=O)COc1ccc2c(-c3ccccc3)cc(=O)oc2c1	102	97	.	.	.
CCOCc1cnc(C)nc1NCC(=O)c1c(C)n(C)c2ccc(OC)cc12	91	94	34*	61	96
Cn1c(=O)c2cc(S(=O)(=O)N3CCN(c4cccc(C(F)(F)F)c4)CC3)ccc2n(C)c1=O	58	68	25*	68	58
O=C(NC1CCCCC1)C(c1ccc(F)cc1)N(Cc1ccco1)C(=O)CN1C(=O)c2ccccc2S1(=O)=O (centres undefined)	88	87	.	.	.
Cc1ccc(-n2nc3ccc(NC(=O)/C=C/c4ccco4)cc3n2)cc1	63	81	.	.	.
COC(=O)Oc1ccc(/C=N/NC(=O)CSCc2ccccc2Br)cc1OC	69	66	.	.	.
CCOc1ccc(-c2[nH]ncc2-c2ccc(OC)c(OC)c2)c(O)c1	25	22	14*	67	59
O=[N+]([O-])c1cc(-c2nc(-c3ccncc3)no2)ccc1Cl	2.3*	2.8*	.	.	.
COc1ccc(S(=O)(=O)N2CCCCCC2)cc1N(C)S(=O)(=O)c1ccc(C)cc1	69	67	.	.	.
CCOC(=O)c1[nH]c(C)c(C(=O)N2CCc3ccccc32)c1C	12	13	26*	45	49*
O=C(CSc1nc2sc3c(c2c(=O)n1Cc1ccco1)CCC3)N1CCc2ccccc21	.	.	29*	93	85
CCC(C)c1ccc(NC(=S)NC2CCN(Cc3ccccc3)CC2)cc1 (centres undefined)	1.1*	1.9*	.	.	.
CN(C)c1ccc(C(=O)c2ccc(N(C)C)c3ccccc23)cc1	14	15	36*	43	44*
COc1ccccc1N1CCN(C2CCN(C(=O)c3cccs3)CC2)CC1	91	85	91	93	102

Source: PubChem
